What was measured:
[1] = system: BGC-823; assay: Antiproliferative activity against human BGC-823 cells assessed as inhibition of cell growth incubated for 72 hrs by MTT assay; type: functional, cell-based; details: BGC-823, 72 h
Method in brief: (§1)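 Antiproliferative screen in gastric cancer lines MGC-803, HGC-27 and BGC-823 by MTT assay; IC50 reported as mean ± SD.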

[2] = Cytotoxicity against human GES1 cells assessed as inhibition of cell growth incubated for 72 hrs by MTT assay; type: toxicity, cell-based
[3] = system: HGC-27; assay: Antiproliferative activity against human HGC-27 cells assessed as inhibition of cell growth incubated for 72 hrs by MTT assay; type: functional, cell-based; details: HGC-27, 72 h; method in brief: as §1
[4] = system: MGC-803; assay: Antiproliferative activity against human MGC-803 cells assessed as inhibition of cell growth incubated for 72 hrs by MTT assay; type: functional, cell-based; details: MGC-803, 72 h; method in brief: as §1
[5] = system: PC-9; assay: Antiproliferative activity against human PC-9 cells assessed as inhibition of cell growth incubated for 72 hrs by MTT assay; type: functional, cell-based; details: PC-9, 72 h
[6] = system: MCF7; assay: Antiproliferative activity against human MCF7 cells assessed as inhibition of cell growth incubated for 72 hrs by MTT assay; type: functional, cell-based; details: MCF7, 72 h
[7] = system: NCI-H1975; assay: Antiproliferative activity against human NCI-H1975 cells assessed as inhibition of cell growth incubated for 72 hrs by MTT assay; type: functional, cell-based; details: NCI-H1975, 72 h

| Compound | IC50 [1] [µM] | IC50 at 72 h [2] [µM] | IC50 [3] [µM] | IC50 [4] [µM] | IC50 [5] [µM] | IC50 [6] [µM] | IC50 [7] [µM] |
| --- | --- | --- | --- | --- | --- | --- | --- |
| Cc1cc(N2CC[C@@H](C)[C@@H](N(C)c3ncnc4[nH]ccc34)C2)n2nc(SCc3ccc([N+](=O)[O-])cc3)nc2n1 | 59.6 | 36.6 | 29.4 | 26.9 |  |  |  |
| Cc1cc(N2CC[C@@H](C)[C@@H](N(C)c3ncnc4[nH]ccc34)C2)n2nc(SCc3csc4ccc(Cl)cc34)nc2n1 | > 100 | > 100 | > 100 | > 100 |  |  |  |
| Cc1cc(N2CC[C@@H](C)[C@@H](N(C)c3ncnc4[nH]ccc34)C2)n2nc(SCc3ccccc3)nc2n1 | 14.3 | 67.2 | 13.9 | 5.87 |  |  |  |
| Cc1cc(N2CC[C@@H](C)[C@@H](N(C)c3ncnc4[nH]ccc34)C2)n2ncnc2n1 | 67.4 | 57.9 | 11.3 | 4.35 | 20.9 | 33.8 | 22.2 |
| Cc1cc(N2CC[C@@H](C)[C@@H](N(C)c3ncnc4[nH]ccc34)C2)n2nc(SCc3cc(Cl)ccc3Cl)nc2n1 | 18.9 | 87.5 | 19.2 | 9.85 |  |  |  |
| Cc1ccc(CSc2nc3nc(C)cc(N4CC[C@@H](C)[C@@H](N(C)c5ncnc6[nH]ccc56)C4)n3n2)cc1 | 69.5 | 82.5 | 15.2 | 5.86 |  |  |  |
| Cc1cc(N2CC[C@@H](C)[C@@H](N(C)c3ncnc4[nH]ccc34)C2)n2nc(SCc3ccccc3Br)nc2n1 | 81.1 | > 100 | 21.3 | 27 |  |  |  |
| C#CCSc1nc2nc(C)cc(N3CC[C@@H](C)[C@@H](N(C)c4ncnc5[nH]ccc45)C3)n2n1 | 62.1 | > 100 | 35.1 | 18.1 |  |  |  |
| Cc1cc(N2CC[C@@H](C)[C@@H](N(C)c3ncnc4[nH]ccc34)C2)n2nc(SCc3nc4ccccc4[nH]3)nc2n1 | > 100 | 40.2 | > 100 | 21.2 |  |  |  |
| COc1ccc(CSc2nc3nc(C)cc(N4CC[C@@H](C)[C@@H](N(C)c5ncnc6[nH]ccc56)C4)n3n2)cc1 | 69.9 | > 100 | 18.2 | 15.2 |  |  |  |
| CCCSc1nc2nc(C)cc(N3CC[C@@H](C)[C@@H](N(C)c4ncnc5[nH]ccc45)C3)n2n1 | 51.2 | 67.1 | 20.9 | 15.5 |  |  |  |
| Cc1cc(N2CC[C@@H](C)[C@@H](N(C)c3ncnc4[nH]ccc34)C2)n2nc(SCCc3ccccc3)nc2n1 | 28 | 66.2 | 11.8 | 6.19 |  |  |  |
| Cc1cc(N2CC[C@@H](C)[C@@H](N(C)c3ncnc4[nH]ccc34)C2)n2nc(SCCCc3ccccc3)nc2n1 | > 100 | > 100 | > 100 | > 100 |  |  |  |
| Cc1cc(N2CC[C@@H](C)[C@@H](N(C)c3ncnc4[nH]ccc34)C2)n2nc(SCC3CCCCC3)nc2n1 | 16.3 | 98.2 | 11.5 | 9.17 |  |  |  |
| Cc1cc(N2CC[C@@H](C)[C@@H](N(C)c3ncnc4[nH]ccc34)C2)n2nc(SCC3CC3)nc2n1 | 36.5 | 27.9 | 21.4 | 9.54 |  |  |  |
| C[C@@H]1CCN(c2c3c(nc4ncnn24)CCC3)C[C@@H]1N(C)c1ncnc2[nH]ccc12 | > 100 | > 100 | 50.5 | 55.9 |  |  |  |
| Cc1cc(N2CC[C@@H](C)[C@@H](N(C)c3ncnc4[nH]ccc34)C2)n2nc(SCc3ccc(Br)cc3)nc2n1 | 28 | 55.6 | 19.5 | 4.02 |  |  |  |
| CCc1cc(N2CC[C@@H](C)[C@@H](N(C)c3ncnc4[nH]ccc34)C2)n2ncnc2n1 | 82.2 | > 100 | > 100 | 80.2 |  |  |  |
| O=c1[nH]cc(F)c(=O)[nH]1 [FLUOROURACIL] | 5.89 | 2.37 | 5.75 | 3.79 | 3.25 | 4.76 | 2.67 |
| C[C@@H]1CCN(c2cc(-c3ccccc3)nc3ncnn23)C[C@@H]1N(C)c1ncnc2[nH]ccc12 | > 100 | > 100 | > 100 | 84.9 |  |  |  |
| Cc1cc(N2CC[C@@H](C)[C@@H](N(C)c3ncnc4[nH]ccc34)C2)n2nc(SCc3ccc(F)c(Cl)c3)nc2n1 | 98.9 | > 100 | > 100 | 52 |  |  |  |
| C[C@@H]1CCN(C(=O)CC#N)C[C@@H]1N(C)c1ncnc2[nH]ccc12 [TOFACITINIB] |  |  |  | > 100 | > 100 | > 100 | > 100 |
| Cc1cc(N2CC[C@@H](C)[C@@H](N(C)c3ncnc4[nH]ccc34)C2)n2nc(SCc3cc(=O)oc4c3ccc3ccccc34)nc2n1 | > 100 | > 100 | > 100 | > 100 |  |  |  |
| CCCCCc1c(C)nc2nc(SCc3ccc(Cl)cc3)nn2c1N1CC[C@@H](C)[C@@H](N(C)c2ncnc3[nH]ccc23)C1 | 32.3 | > 100 | > 100 | > 100 |  |  |  |
| Cc1nc2nc(SCc3ccc(Cl)cc3)nn2c(N2CC[C@@H](C)[C@@H](N(C)c3ncnc4[nH]ccc34)C2)c1C | > 100 | 99.2 | > 100 | 90.5 |  |  |  |
| C=CCSc1nc2nc(C)cc(N3CC[C@@H](C)[C@@H](N(C)c4ncnc5[nH]ccc45)C3)n2n1 | 40.9 | > 100 | 35.2 | 32.5 |  |  |  |
| Cc1cc(N2CC[C@@H](C)[C@@H](N(C)c3ncnc4[nH]ccc34)C2)n2nc(SCc3ccc(Cl)cc3)nc2n1 | 26.3 | > 100 | 18.4 | 16 |  |  |  |
| Cc1cc(N2CC[C@@H](C)[C@@H](N(C)c3ncnc4[nH]ccc34)C2)n2nc(SCc3ccc(F)cc3)nc2n1 | 44.3 | 12.3 | 26 | 11.9 |  |  |  |

Source: ChEMBL document CHEMBL5244249, “Discovery of tofacitinib derivatives as orally active antitumor agents based on the scaffold hybridization strategy” (Eur J Med Chem, 2020)
